In ChEMBL document CHEMBL3758175, “Bis-isatin hydrazones with novel linkers: Synthesis and biological evaluation as cytotoxic agents” (Eur J Med Chem, 2016):

Columns and labels:
HepG2 [1] = assay: Cytotoxicity against human HepG2 cells assessed as cell viability after 24 hrs by crystal violet staining assay; type: functional, cell-based; settings: HepG2, 24 h
In short: (§1)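 Cells were kept as monolayers in RPMI-1640 with 10% heat-inactivated FCS and 50 µg/ml gentamycin at 37 °C under 5% CO2. They were seeded at 3,000 cells/well and, 24 h later, washed with PBS (pH 7.2). Ten dilutions in fresh medium were added for 24 h at 37 °C, with a 1% DMSO vehicle control. Survivors were stained with crystal violet, lysed with 33% acetic acid and read at 490 nm against untreated cells. IC50 was taken from graphic plots; mean of at least three experiments.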

MCF7 [2] = assay: Cytotoxicity against human MCF7 cells assessed as cell viability after 24 hrs by crystal violet staining assay; type: functional, cell-based; settings: MCF7, 24 h
[3] = Cytotoxicity against human HCT116 cells assessed as cell viability after 24 hrs by crystal violet staining assay; type: functional, cell-based; settings: HCT-116, 24 h; in short: as §1
HepG2 [4] = assay: Cytotoxicity against human HepG2 cells assessed as growth inhibition after 72 hrs by Sulforhodamine B colorimetric assay; type: functional, cell-based; settings: HepG2, 72 h
L1210 = assay: Cytotoxicity against mouse L1210 cells assessed as cell growth inhibition by MTT assay; type: functional, cell-based
[5] = Cytotoxicity against human KBV1 cells assessed as cell survival after 72 hrs by MTT assay; type: functional, cell-based; settings: KB-V1, 72 h
[6] = Cytotoxicity against human KB3-1 cells assessed as cell survival after 72 hrs by MTT assay; type: functional, cell-based; settings: KB 3-1, 72 h
MCF7 [7] = assay: Cell cycle arrest in human MCF7 cells assessed as decrease in cell level at G0/G1 phase at IC50 after 24 hrs by flow cytometric analysis relative to control; type: functional; set-up: scale not given: the % may be the effect or the level left
MCF7 [8] = assay: Induction of apoptosis in human MCF7 cells assessed as early apoptotic cells at IC50 after 24 hrs by annexin V-FITC/propidium iodide staining based flow cytometry (reference value: 3.70%); type: functional
MCF7 [9] = assay: Induction of apoptosis in human MCF7 cells assessed as late apoptotic cells at IC50 after 24 hrs by annexin V-FITC/propidium iodide staining based flow cytometry relative to control; type: functional
MCF7 [10] = assay: Cell cycle arrest in human MCF7 cells assessed as accumulation at pre-G phase at IC50 after 24 hrs by flow cytometric analysis relative to control; type: functional
MCF7 [11] = assay: Induction of apoptosis in human MCF7 cells at IC50 after 24 hrs by annexin V-FITC/propidium iodide staining based flow cytometry relative to control; type: functional
MCF7 [12] = assay: Induction of apoptosis in human MCF7 cells assessed as viable cells at IC50 after 24 hrs by annexin V-FITC/propidium iodide staining based flow cytometry (reference value: 96.3%); type: functional
MCF7 [13] = assay: Induction of apoptosis in human MCF7 cells assessed as necrotic cells at IC50 after 24 hrs by annexin V-FITC/propidium iodide staining based flow cytometry relative to control; type: functional
MCF7 [14] = assay: Cell cycle arrest in human MCF7 cells assessed as accumulation at G2/M phase at IC50 after 24 hrs by flow cytometric analysis relative to control; type: functional
MCF7 [15] = assay: Cytotoxicity against human MCF7 cells assessed as growth inhibition after 72 hrs by Sulforhodamine B colorimetric assay; type: functional, cell-based; settings: MCF7, 72 h
[16] = molecular target: Cyclin-dependent kinase 2/cyclin E1 (Homo sapiens, UniProt P24941); assay: Inhibition of GST-tagged recombinant human CDK2/cyclin E expressed in insect SF-9 cells after 10 mins by scintillation counting analysis in presence of [gamma-33P]-ATP; set-up: species or system Sf9

Row | Compound | IC50 (HepG2 [1]) | IC50 (MCF7 [2]) | IC50 [3] | other results
1 | COc1ccc2c(c1)/C(=N/NC(=O)c1cncc(C(=O)N/N=C3\C(=O)Nc4ccc(OC)cc43)c1)C(=O)N2 | 36.5 µM | 66.5 µM | 45.4 µM | 
2 | O=C1Nc2ccc(F)cc2/C1=N/Nc1nc(-c2ccccc2)nc2ccccc12 |  |  |  | IC50 (HepG2 [4]): 1 µM
3 | Cc1ccc2c(c1)/C(=N/NC(=O)N/N=C1\C(=O)Nc3ccc(C)cc31)C(=O)N2 |  |  |  | IC50 (L1210): 16 µM
4 | Cc1ccc2c(c1)/C(=N/NC(=O)C(=O)N/N=C1\C(=O)Nc3ccc(C)cc31)C(=O)N2 | > 100 µM | 55.9 µM | > 100 µM | 
5 | O=C1Nc2ccc([N+](=O)[O-])cc2/C1=N/NC(=O)c1cncc(C(=O)N/N=C2\C(=O)Nc3ccc([N+](=O)[O-])cc32)c1 | 75.9 µM | 88.8 µM | > 100 µM | 
6 | COc1ccc2c(c1)/C(=N/NC(=O)c1[nH]c(C)c(C(=O)N/N=C3\C(=O)Nc4ccc(OC)cc43)c1C)C(=O)N2 | 83.5 µM | 78.8 µM | > 100 µM | 
7 | O=C1Nc2ccc(Cl)cc2/C1=N/N=C1\C(=O)N(c2ccccc2)c2ccccc21 |  |  |  | IC50 [5]: 6.07 µM; IC50 [6]: 6.79 µM
8 | Cc1[nH]c(C(=O)N/N=C2\C(=O)Nc3ccc([N+](=O)[O-])cc32)c(C)c1C(=O)N/N=C1\C(=O)Nc2ccc([N+](=O)[O-])cc21 | 86.9 µM | > 100 µM | > 100 µM | 
9 | Cc1c(C(=O)N/N=C2\C(=O)Nc3ccccc32)c(C)n(C)c1C(=O)N/N=C1\C(=O)Nc2ccccc21 | > 100 µM | > 100 µM | > 100 µM | 
10 | Cc1[nH]c(C(=O)N/N=C2\C(=O)Nc3ccccc32)c(C)c1C(=O)N/N=C1\C(=O)Nc2ccccc21 | 30.1 µM | 69.2 µM | 76.5 µM | 
11 | Cc1ccc2c(c1)/C(=N/NC(=O)c1[nH]c(C)c(C(=O)N/N=C3\C(=O)Nc4ccc(C)cc43)c1C)C(=O)N2 | > 100 µM | 46.1 µM | 45.9 µM | 
12 | Cc1[nH]c(C(=O)N/N=C2\C(=O)Nc3ccc(Br)cc32)c(C)c1C(=O)N/N=C1\C(=O)Nc2ccc(Br)cc21 | 32.4 µM | 36.7 µM | 37.3 µM | 
13 | O=C1Nc2ccc(F)cc2/C1=N/NC(=O)c1cncc(C(=O)N/N=C2\C(=O)Nc3ccc(F)cc32)c1 | 76.3 µM | 38 µM | 24.5 µM | 
14 | O=C(N/N=C1\C(=O)Nc2ccc([N+](=O)[O-])cc21)C(=O)N/N=C1\C(=O)Nc2ccc([N+](=O)[O-])cc21 | 25.8 µM | 91.2 µM | 56.2 µM | 
15 | COc1ccc2c(c1)/C(=N/NC(=O)c1c(C)c(C(=O)N/N=C3\C(=O)Nc4ccc(OC)cc43)n(C)c1C)C(=O)N2 | 6.99 µM | 1.84 µM | 3.31 µM | Activity (MCF7 [7]): 18.5%; Activity (MCF7 [8]): 25%; Activity (MCF7 [9]): 0.36%; fold change (FC) (MCF7 [10]): 5; fold change (FC) (MCF7 [11]): 6.7; Activity (MCF7 [12]): 74.5%; Activity (MCF7 [13]): 0.18%; fold change (FC) (MCF7 [14]): 1.83
16 | O=C(N/N=C1\C(=O)Nc2ccc(Br)cc21)C(=O)N/N=C1\C(=O)Nc2ccc(Br)cc21 | 77.8 µM | 91.9 µM | 98.7 µM | 
17 | Cc1[nH]c(C(=O)N/N=C2\C(=O)Nc3ccc(F)cc32)c(C)c1C(=O)N/N=C1\C(=O)Nc2ccc(F)cc21 | 78.4 µM | 76.3 µM | 77 µM | 
18 | Cc1ccc2c(c1)/C(=N/NC(=O)c1c(C)c(C(=O)N/N=C3\C(=O)Nc4ccc(C)cc43)n(C)c1C)C(=O)N2 | 22.1 µM | 29.9 µM | 38.6 µM | 
19 | O=C1Nc2ccccc2/C1=N/NC(=O)c1cncc(C(=O)N/N=C2\C(=O)Nc3ccccc32)c1 | 72.7 µM | 39.1 µM | 39.2 µM | 
20 | COc1ccc(-c2nc(N/N=C3\C(=O)Nc4ccc(Cl)cc43)c3ccccc3n2)cc1OC |  |  |  | IC50 (MCF7 [15]): 2.1 µM
21 | O=C1Nc2ccc(Br)cc2/C1=N/NC(=O)c1cncc(C(=O)N/N=C2\C(=O)Nc3ccc(Br)cc32)c1 | 30.1 µM | 34.5 µM | 23.7 µM | 
22 | COc1cccc2c1C(=O)c1c(O)c3c(c(O)c1C2=O)C[C@@](O)(C(=O)CO)C[C@@H]3O[C@H]1C[C@H](N)[C@H](O)[C@H](C)O1 [DOXORUBICIN] | 3.56 µM |  | 3.7 µM | 
23 | O=C1/C(=C2\Nc3ccccc3C2=O)Nc2ccccc21 [INDIGO] |  |  |  | IC50 [16]: 1 µM
